Experimental data published in ChEMBL document CHEMBL3102713, “The cytotoxic effect of 2-acylated-1,4-naphthohydroquinones on leukemia/lymphoma cells” (Bioorg Med Chem, 2014).

What was measured:
Ramos = experiment: Cytotoxicity against human Ramos cells assessed as cell viability after 72 hrs by MTS assay; format: functional, cell-based
Method in brief: (§1)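 Cells seeded at 10,000 per well in 96-well plates; leukemia/lymphoma lines in RPMI, Hs27 fibroblasts in DMEM, both with 10% heat-inactivated FBS, penicillin and streptomycin, 37 °C, 5% CO2. Exposed to doubling concentrations from 1.56 to 100 µM for 72 h, then MTS added for 4 h. Absorbance read at 490 nm, reference 650 nm, cell-free background subtracted. Viability expressed relative to 1% DMSO solvent control. Eight replicates. IC50 is the concentration giving 50% inhibition of formazan conversion versus untreated cells.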

Jurkat = experiment: Cytotoxicity against human Jurkat cells assessed as cell viability after 72 hrs by MTS assay; format: functional, cell-based; method in brief: as §1
HS27 = experiment: Cytotoxicity against human HS27 cells assessed as cell viability after 72 hrs by MTS assay; format: cell-based; settings: HS27, 72 h; method in brief: as §1
CCRF-CEM [1] = experiment: Cytotoxicity against human CCRF-CEM cells assessed as cell viability after 72 hrs by MTS assay; format: functional, cell-based; method in brief: as §1
[2] = Cytotoxicity against human NALM6 cells assessed as cell viability after 72 hrs by MTS assay; format: functional, cell-based; settings: NALM-6, 72 h; method in brief: as §1
CCRF-CEM [3] = experiment: Induction of apoptosis in human CCRF-CEM cells assessed as necrotic cells at 50 uM after 72 hrs by measuring phosphatidylserine translocation using annexin V-FITC/propidium iodide staining-based flow cytometric analysis (reference value: 0.4%); format: functional
CCRF-CEM [4] = experiment: Induction of apoptosis in human CCRF-CEM cells assessed as late apoptotic cells at 50 uM after 72 hrs by measuring phosphatidylserine translocation using annexin V-FITC/propidium iodide staining-based flow cytometric analysis (reference value: 0.1%); format: functional
CCRF-CEM [5] = experiment: Induction of apoptosis in human CCRF-CEM cells assessed as viable cells at 50 uM after 72 hrs by measuring phosphatidylserine translocation using annexin V-FITC/propidium iodide staining-based flow cytometric analysis (reference value: 98.7%); format: functional; settings: read-out: Activity
CCRF-CEM [6] = experiment: Induction of apoptosis in human CCRF-CEM cells assessed as early apoptotic cells at 50 uM after 72 hrs by measuring phosphatidylserine translocation using annexin V-FITC/propidium iodide staining-based flow cytometric analysis (reference value: 0.8%); format: functional
CCRF-CEM [7] = experiment: Cytotoxicity against human CCRF-CEM cells assessed as intact mitochondrial membrane potential at 50 uM after 8 hrs by JC-1 red/green staining-based flow cytometry analysis (reference value: 96.7%); format: functional
CCRF-CEM [8] = experiment: Induction of apoptosis in human CCRF-CEM cells using fluorogenic substrate assessed as caspase 3 activation at 50 uM after 8 hrs by measuring viable cells using flow cytometric analysis (reference value: 93.9%); format: functional
Method in brief: (§2)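 CEM cells were seeded at 50,000 per well in RPMI with 10% FBS and exposed for 8 h at 37 °C, with CCCP (50 µM) as positive control and untreated and 1% DMSO controls. Cells were labelled with NucView 488 caspase-3/7 live-cell fluorogenic substrate. Green-positive cells were counted by flow cytometry (FL1 vs FL2 dot plots), about 10,000 events per sample, in triplicate.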

CCRF-CEM [9] = experiment: Induction of apoptosis in human CCRF-CEM cells using fluorogenic substrate assessed as caspase 3 activation at 50 uM after 8 hrs by measuring late apoptotic cells using flow cytometric analysis relative to control; format: functional; method in brief: as §2
CCRF-CEM [10] = experiment: Induction of apoptosis in human CCRF-CEM cells using fluorogenic substrate assessed as caspase 3 activation at 50 uM after 8 hrs by measuring early apoptotic cells using flow cytometric analysis (reference value: 6.1%); format: functional; method in brief: as §2
CCRF-CEM [11] = experiment: Cytotoxicity against human CCRF-CEM cells assessed as mitochondrial membrane depolarization at 50 uM after 8 hrs by JC-1 red/green staining-based flow cytometry analysis (reference value: 3.3%); format: functional
CCRF-CEM [12] = experiment: Induction of apoptosis in human CCRF-CEM cells assessed as caspase 3 activation at 50 uM after 8 hrs by measuring necrotic cells using flow cytometric analysis relative to control; format: functional; method in brief: as §2
CCRF-CEM [13] = experiment: Cytotoxicity against human CCRF-CEM cells assessed as mitochondrial membrane depolarization at 10 uM after 8 hrs by JC-1 red/green staining-based flow cytometry analysis (reference value: 3.3%); format: functional
CCRF-CEM [14] = experiment: Induction of apoptosis in human CCRF-CEM cells assessed as necrotic cells at 10 uM after 72 hrs by measuring phosphatidylserine translocation using annexin V-FITC/propidium iodide staining-based flow cytometric analysis (reference value: 0.4%); format: functional
CCRF-CEM [15] = experiment: Cytotoxicity against human CCRF-CEM cells assessed as mitochondrial membrane depolarization at 10 uM by JC-1 red/green staining-based flow cytometry analysis; format: functional, cell-based; settings: TDE = time-dependent effect
CCRF-CEM [16] = experiment: Cytotoxicity against human CCRF-CEM cells assessed as intact mitochondrial membrane potential at 10 uM after 8 hrs by JC-1 red/green staining-based flow cytometry analysis (reference value: 96.7%); format: functional
CCRF-CEM [17] = experiment: Induction of apoptosis in human CCRF-CEM cells assessed as late apoptotic cells at 10 uM after 72 hrs by measuring phosphatidylserine translocation using annexin V-FITC/propidium iodide staining-based flow cytometric analysis (reference value: 0.1%); format: functional
CCRF-CEM [18] = experiment: Cytotoxicity against human CCRF-CEM cells assessed as intact mitochondrial membrane potential at 10 uM after 6 hrs by JC-1 red/green staining-based flow cytometry analysis (reference value: 96.7%); format: functional
CCRF-CEM [19] = experiment: Cytotoxicity against human CCRF-CEM cells assessed as mitochondrial membrane depolarization at 10 uM after 6 hrs by JC-1 red/green staining-based flow cytometry analysis (reference value: 3.3%); format: functional
CCRF-CEM [20] = experiment: Induction of apoptosis in human CCRF-CEM cells assessed as viable cells at 10 uM after 72 hrs by measuring phosphatidylserine translocation using annexin V-FITC/propidium iodide staining-based flow cytometric analysis (reference value: 98.7%); format: functional; settings: read-out: Activity
CCRF-CEM [21] = experiment: Induction of apoptosis in human CCRF-CEM cells using fluorogenic substrate assessed as caspase 3 activation at 1 uM after 8 hrs by measuring viable cells using flow cytometric analysis (reference value: 96.1%)
CCRF-CEM [22] = experiment: Induction of apoptosis in human CCRF-CEM cells using fluorogenic substrate assessed as caspase 3 activation at 10 uM after 8 hrs by measuring early apoptotic cells using flow cytometric analysis (reference value: 3.9%); format: functional
CCRF-CEM [23] = experiment: Induction of apoptosis in human CCRF-CEM cells assessed as caspase 3 activation at 10 uM after 8 hrs by measuring late apoptotic cells using flow cytometric analysis relative to control; format: functional
CCRF-CEM [24] = experiment: Induction of apoptosis in human CCRF-CEM cells assessed as caspase 3 activation at 10 uM after 8 hrs by measuring necrotic cells using flow cytometric analysis relative to control; format: functional
CCRF-CEM [25] = experiment: Induction of apoptosis in human CCRF-CEM cells assessed as early apoptotic cells at 10 uM after 72 hrs by measuring phosphatidylserine translocation using annexin V-FITC/propidium iodide staining-based flow cytometric analysis (reference value: 0.8%); format: functional

| SMILES | IC50 (Ramos) [µM] | IC50 (Jurkat) [µM] | IC50 (HS27) [µM] | IC50 (CCRF-CEM [1]) [µM] | IC50 [2] [µM] | further results |
| --- | --- | --- | --- | --- | --- | --- |
| CC(=O)c1cc(O)c2ccccc2c1O | 0.75 | 5.6 | 9.87 | 5.24 | 5.09 | – |
| C/C=C/C(=O)c1cc(O)c2ccccc2c1O | 4.25 | 6.24 | 37.1 | 3.19 | 4.63 | Activity (CCRF-CEM [3]): 19.8%; Activity (CCRF-CEM [4]): 0.4%; viability at 50 µM (CCRF-CEM [5]): 78.6%; Activity (CCRF-CEM [6]): 1.3% |
| N#CC(C#N)=NNc1cccc(Cl)c1 [CARBONYL CYANIDE M-CHLOROPHENYLHYDRAZONE] | – | – | – | – | – | Activity (CCRF-CEM [7]): 0%; Activity (CCRF-CEM [8]): 66.3%; Activity (CCRF-CEM [9]): 1.1%; Activity (CCRF-CEM [10]): 32.6%; Activity (CCRF-CEM [11]): 100%; Activity (CCRF-CEM [12]): 0% |
| COc1ccc(C(=O)c2cc(O)c3ccccc3c2O)cc1 | 0.66 | 2.78 | 4.97 | 0.01 | 0.88 | – |
| O=C(c1ccccc1)c1cc(O)c2ccccc2c1O | 4.13 | 6.35 | 8.3 | 5.44 | 2.58 | – |
| CCC(=O)c1cc(O)c2ccccc2c1O | 2.49 | 4.54 | 18 | 3.95 | 2.02 | – |
| CCCCCCCCCCCC(=O)c1cc(O)c2ccccc2c1O | 0.98 | 6.56 | 43.8 | 5.99 | 5.8 | Activity (CCRF-CEM [13]): 62.3%; Activity (CCRF-CEM [14]): 3%; Activity (CCRF-CEM [15]): tde; Activity (CCRF-CEM [16]): 37.7%; Activity (CCRF-CEM [17]): 3.7%; Activity (CCRF-CEM [18]): 63.2%; Activity (CCRF-CEM [19]): 36.8%; viability at 10 µM (CCRF-CEM [20]): 0.5%; Activity (CCRF-CEM [21]): 64.8%; Activity (CCRF-CEM [22]): 35.2%; Activity (CCRF-CEM [23]): 0%; Activity (CCRF-CEM [24]): 0%; Activity (CCRF-CEM [25]): 92.8% |
| Cc1ccc(C(=O)c2cc(O)c3ccccc3c2O)cc1 | 0.52 | 3.35 | 4.37 | 0.74 | 2.41 | – |
